What is called pKi is −log10 of the Ki, conventionally taken in molar units.

pKi: −log10 of the molar value.

For series [1], the target named is T1, UDP-glucuronosyltransferase 1A8 (Homo sapiens, UniProt Q9HAW9).
T1 sequence (Q9HAW9 whole entry): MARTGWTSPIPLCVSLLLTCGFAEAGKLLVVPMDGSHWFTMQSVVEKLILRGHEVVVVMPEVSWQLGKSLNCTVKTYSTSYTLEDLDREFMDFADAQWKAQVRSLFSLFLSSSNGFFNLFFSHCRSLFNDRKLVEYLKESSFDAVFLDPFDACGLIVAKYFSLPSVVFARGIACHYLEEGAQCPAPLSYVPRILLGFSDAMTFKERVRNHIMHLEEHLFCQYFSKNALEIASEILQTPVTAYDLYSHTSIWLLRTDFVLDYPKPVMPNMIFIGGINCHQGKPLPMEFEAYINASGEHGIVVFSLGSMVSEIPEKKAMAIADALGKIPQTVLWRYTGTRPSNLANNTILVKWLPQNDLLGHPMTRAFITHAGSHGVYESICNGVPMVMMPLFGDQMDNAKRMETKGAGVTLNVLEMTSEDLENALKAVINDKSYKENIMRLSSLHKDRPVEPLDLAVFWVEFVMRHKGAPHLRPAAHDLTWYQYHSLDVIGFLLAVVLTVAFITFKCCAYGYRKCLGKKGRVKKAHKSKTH
The experiment in a line: Drug metabolism assessed as human UGT1A8-mediated T-5224 hydroxyl O-glucuronide formation at 5 to 50 uM after 60 mins in presence of UDP-glucuronic acid by HPLC method. Conditions: recombinant enzyme, 1 h. It is filed as ADME.

For series [2], the target named is T2, UDP-glucuronosyltransferase 1A1 (Homo sapiens, UniProt P22309).
T2 sequence (P22309 whole entry): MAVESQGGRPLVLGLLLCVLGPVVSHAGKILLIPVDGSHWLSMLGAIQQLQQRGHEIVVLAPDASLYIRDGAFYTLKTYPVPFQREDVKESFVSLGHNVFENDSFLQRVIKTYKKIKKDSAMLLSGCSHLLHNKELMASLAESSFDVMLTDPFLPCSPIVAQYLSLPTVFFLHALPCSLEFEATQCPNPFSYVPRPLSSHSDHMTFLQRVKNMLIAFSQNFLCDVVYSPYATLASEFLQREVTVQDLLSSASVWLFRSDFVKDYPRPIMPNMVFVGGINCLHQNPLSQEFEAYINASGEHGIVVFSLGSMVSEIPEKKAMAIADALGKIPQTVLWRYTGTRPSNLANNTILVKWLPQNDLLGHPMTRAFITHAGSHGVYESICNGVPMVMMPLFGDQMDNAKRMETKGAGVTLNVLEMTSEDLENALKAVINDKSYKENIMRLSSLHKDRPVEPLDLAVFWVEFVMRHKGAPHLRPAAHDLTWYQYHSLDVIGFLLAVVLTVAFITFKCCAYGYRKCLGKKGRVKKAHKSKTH
The experiment in a line: Drug metabolism assessed as Vmax/Km ratio for human UGT1A1-mediated T-5224 hydroxyl O-glucuronide formation per mg protein after 10 to 60 mins in presence of UDP-glucuronic acid by HPLC method. The class given is ADME. The conditions noted are these: recombinant enzyme. The procedure, abridged: (§1)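 Kinetics used recombinant UGT1A1, 1A3 or 1A8 (0.1 mg protein/mL) with T-5224 at 1–50 μM, 2 mM UDPGA and 60 min at 37°C, in triplicate. G2/G3 were measured by HPLC at 290 nm and fitted to a substrate-inhibition model (Vmax, Km, Ksi). UGT content was quantified by immunoblot, and kcat = Vmax/E0 was derived from it.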

The test system of series [3] is Liver microsome. Kind of series: Drug metabolism in pooled human liver microsomes assessed as T-5224 hydroxyl O-glucuronide formation in presence of UDPGA by LC-MS/MS method. The class given is ADME. (Microsomes from liver hold many membrane-bound enzymes, among them those of drug oxidation.)
Series [4] concerns the target T2, UDP-glucuronosyltransferase 1A1. The experiment in a line: Drug metabolism assessed as Vmax/Km ratio for human UGT1A1-mediated T-5224 acyl O-glucuronide formation per mg protein after 10 to 60 mins in presence of UDP-glucuronic acid by HPLC method. It is filed as ADME. The conditions noted are these: recombinant enzyme. The procedure, abridged: as §1
For series [5], the target named is T3, UDP-glucuronosyltransferase 1A3 (Homo sapiens, UniProt P35503).
T3 sequence (P35503 whole entry): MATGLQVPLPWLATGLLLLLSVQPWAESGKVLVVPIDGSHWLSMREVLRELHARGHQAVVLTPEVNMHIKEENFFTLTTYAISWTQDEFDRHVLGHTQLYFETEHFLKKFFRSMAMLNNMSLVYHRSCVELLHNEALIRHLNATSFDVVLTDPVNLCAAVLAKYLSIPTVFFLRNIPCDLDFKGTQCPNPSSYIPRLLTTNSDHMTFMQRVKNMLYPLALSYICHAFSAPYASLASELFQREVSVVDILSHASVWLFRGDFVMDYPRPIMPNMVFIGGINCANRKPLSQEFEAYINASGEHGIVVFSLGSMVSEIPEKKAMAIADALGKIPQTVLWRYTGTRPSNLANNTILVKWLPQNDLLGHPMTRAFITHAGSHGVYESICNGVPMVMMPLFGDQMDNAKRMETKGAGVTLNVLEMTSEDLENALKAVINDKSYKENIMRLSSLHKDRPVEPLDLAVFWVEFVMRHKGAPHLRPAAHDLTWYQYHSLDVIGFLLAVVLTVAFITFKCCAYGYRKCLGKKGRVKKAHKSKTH
The experiment in a line: Drug metabolism assessed as Vmax/Km ratio for human UGT1A3-mediated T-5224 hydroxyl O-glucuronide formation per mg protein after 10 to 60 mins in presence of UDP-glucuronic acid by HPLC method. It is filed as ADME. Conditions: recombinant enzyme. The procedure, abridged:
as §1

Series [6] is described as follows: Drug metabolism in pooled human intestinal microsomes assessed as T-5224 acyl O-glucuronide formation at 10 uM after 10 mins by HPLC method. It is filed as ADME, Intestine, Microsome. Summed up: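 T-5224 at 10 μM incubated for 10 min at 37°C with UDPGA (2 mM) in pooled liver (0.5 mg protein/mL) or intestinal (0.25 mg protein/mL) microsomes. Buffer was 50 mM Tris-HCl pH 7.5 with 8 mM MgCl2 and alamethicin, after 5 min preincubation. Stopped with acetonitrile; glucuronides quantified by HPLC at 290 nm.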

Series [7] is described as follows: Substrate inhibition of T-5224 acyl O-glucuronide formation in human intestinal microsomes after 10 to 60 mins by HPLC method. Further details: species or system Intestine, Microsome. The procedure, abridged:
(§2)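 Pooled liver (0.5 mg protein/mL) or intestinal (0.25 mg protein/mL) microsomes in 50 mM Tris-HCl pH 7.5, 8 mM MgCl2, alamethicin, 2% DMSO. T-5224 at 1–50 μM, 5 min preincubation at 37°C, started with 2 mM UDPGA. Incubated 10 min, or 20 min for intestinal microsomes at 1–5 μM. Acetonitrile stop, glucuronides by HPLC at 290 nm. Triplicates fitted to a substrate-inhibition model.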

The target of series [8] is T3, UDP-glucuronosyltransferase 1A3. The experiment in a line: Substrate inhibition of human UGT1A3-mediated T-5224 acyl O-glucuronide formation after 10 to 60 mins in presence of UDP-glucuronic acid by HPLC method. It is filed as ADME. The procedure, abridged: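 Recombinant human UGT1A1, UGT1A3 or UGT1A8 from baculovirus-infected insect cells (0.1 mg protein/mL) in 50 mM Tris-HCl pH 7.5, 8 mM MgCl2, alamethicin, 2% DMSO. T-5224 at 1–50 μM with 2 mM UDPGA for 60 min at 37°C. HPLC with UV at 290 nm. Triplicates fitted to a substrate-inhibition model. kcat uses UGT content quantified by immunoblot against recombinant UGT1A1/UGT2B4 standards.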

Series [9] concerns the target Liver microsome. Kind of series: Substrate inhibition of T-5224 hydroxyl O-glucuronide formation in human liver microsomes after 10 to 60 mins by HPLC method. The procedure, abridged: as §2

As to `O=C(O)CCc1cc(C(=O)c2ccc(OC3CCCC3)cc2O)ccc1OCc1ccc2c(O)noc2c1`, the Drug metabolism result in series [1], in series [3] and in series [6] was “metabolite_detected” throughout. The Vmax/Km in series [2] came out at 26.2 µL/min; in [4], 83.9 µL/min; in series [5], 47.5 µL/min. Moreover, the negative logarithm of the Ki (pKi) is 5.58 in series [7], 4.87 in series [8] and 4.57 in [9].

The values above are taken from ChEMBL document CHEMBL3526015, “Metabolism of the c-Fos/activator protein-1 inhibitor T-5224 by multiple human UDP-glucuronosyltransferase isoforms” (Drug Metab Dispos, 2011).
